Test results as given in ChEMBL document CHEMBL1157767, “Phenylcinnamides as novel antimitotic agents” (J Med Chem, 2010).
Active and inactive are the calls of the source. No cut-off for these calls is given here.

Columns and labels:
U-937 [1] = assay: Cytotoxicity against human U937 cells after 72 hrs MTS assay; format: functional, cell-based; conditions: U-937, 72 h
How it was run: (§1)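 Cells in RPMI-1640/10% FBS seeded at 1 × 10⁵ (U-937, HL-60) or 1.5 × 10⁵ (HL-60/VCR) cells/mL with compound from DMSO series, 10 concentrations 100 μM to 5 nM, five replicates; 72 h at 37 °C. MTS/PMS added until vehicle OD ≈1.5, A490. Internal positive and DMSO controls; IC50 by four-parameter logistic fit; SD from ≥3 experiments, or mean of two.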

HeLa [2] = assay: Cytotoxicity against human HeLa cells after 72 hrs SRB assay; format: functional, cell-based
How it was run: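 HeLa cells (5 × 10⁴ cells/mL suspension) seeded with compound from DMSO dilution series, 10 concentrations 100 μM to 5 nM, five replicates each; 72 h at 37 °C, 5% CO₂. TCA fixation, sulforhodamine B staining, bound dye released in 10 mM Tris pH 10.5, A510. Plate positive and DMSO controls calibrate % death; IC50 from four-parameter logistic fit; SD from ≥3 experiments, or mean of two.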

HL-60 [3] = assay: Selectivity ratio of IC50 for vincristine-resistant human HL60 cells to IC50 for human HL60 cells; format: functional
How it was run: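 Ratio of MTS-assay IC50 (72 h) in P-gp-overexpressing, vincristine/colchicine-resistant HL-60/VCR over IC50 in parental HL-60.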

HL-60 [4] = assay: Cytotoxicity against human HL60 cells after 72 hrs MTS assay; format: functional, cell-based; conditions: HL-60, 72 h; how it was run: as §1
HL-60 [5] = assay: Cytotoxicity against vincristine-resistant human HL60 cells after 72 hrs MTS assay; format: functional, cell-based; conditions: HL-60, 72 h; how it was run: as §1
HeLa [6] = assay: Induction of mitotic arrest in human HeLa cells assessed as disruption of microtubule assembly at 25 uM after 6 hrs fluorescence confocal microscopy; format: functional, cell-based
How it was run: (§2)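 HeLa on nitric acid-washed coverslips, treated at 70% confluency for 6 h with compound (25 μM) or DMSO (0.2% final). Glutaraldehyde fixation in BRB-80, Triton X-100 permeabilization, NaBH₄ reduction, goat-serum block, FITC anti-α-tubulin plus Alexa-Fluor 488 secondary, propidium iodide with RNase A; laser scanning confocal imaging, 63× oil objective.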

HeLa [7] = assay: Cell cycle arrest in human HeLa cells by accumulation of cells at G2/M phase at 25 uM after 9 hrs by propidium iodide staining based flow cytometry; format: functional; conditions: in the assay text read “M phase” for “G2/M phase”
How it was run: (§3)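 HeLa synchronized in G1/S by double thymidine block, released by washing and plated in fresh medium with test agent (25 μM or 100 nM) or DMSO vehicle for 9 h at 37 °C. Cells fixed in 3% formaldehyde-PBS, permeabilized in cold MeOH, stained with mouse anti-phospho(Ser10) histone H3 then Alexa-Fluor 488 secondary, RNase A-treated, propidium iodide DNA stain. Dual-laser flow cytometry; PI marks G2/M, phospho-H3 marks M-phase.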

HeLa [8] = assay: Induction of mitotic arrest in human HeLa cells assessed as mitotic index by indirect immunofluorescence staining (Rvb=2.2%); format: functional
HeLa [9] = assay: Induction of mitotic arrest in human HeLa cells assessed as increase in number of cells with mitotic DNA by indirect immunofluorescence staining; format: functional, cell-based
[10] = Inhibition of tubulin polymerization at 100 uM by turbidimetry
U-937 [11] = assay: Cell cycle arrest in human U937 cells by accumulation of cells at G2/M phase at 25 uM after 9 hrs by propidium iodide staining based flow cytometry; format: functional
HeLa [12] = assay: Cell cycle arrest in human HeLa cells by accumulation of cells at G2/M phase at 25 uM after 9 hrs by M-phase fluorescence staining based flow cytometry; format: functional; how it was run: as §3
HeLa [13] = assay: Induction of mitotic arrest in human HeLa cells assessed as chromosomal condensation at 25 uM after 6 hrs fluorescence confocal microscopy; format: functional, cell-based; how it was run: as §2
Bos taurus = species: Bos taurus; assay: Inhibition of bovine brain tubulin polymerization at 10 uM by turbidimetry
HeLa [14] = assay: Cell cycle arrest in human HeLa cells by accumulation of cells at G2 phase at 100 nM after 9 hrs by propidium iodide staining based flow cytometry; format: functional; how it was run: as §3
HeLa [15] = assay: Cell cycle arrest in human HeLa cells by accumulation of cells at M phase at 100 nM after 9 hrs by propidium iodide staining based flow cytometry; format: functional; how it was run: as §3

SMILES | IC50 (U-937 [1]) | IC50 (HeLa [2]) | other results
COc1cccc(/C=C/C(=O)Nc2ccccc2)c1 | > 50 µM | > 50 µM | –
COc1cccc(/C=C/C(=O)Nc2c(C)cccc2C)c1 | > 50 µM | > 50 µM | –
COc1cc2c(cc1O)CC[C@@H]1[C@@H]2CC[C@]2(C)[C@@H](O)CC[C@@H]12 [2-METHOXYESTRADIOL] | – | – | Ratio IC50 (HL-60 [3]): 0.26; IC50 (HL-60 [4]): 3.4 µM; IC50 (HL-60 [5]): 0.9 µM
COc1cc(NC(=O)/C=C/c2ccc(O)cc2)cc(OC)c1OC | 32 µM | > 50 µM | –
COc1cccc(/C=C/C(=O)Nc2cc(C)cc(C)c2)c1 | > 50 µM | – | –
COc1cc(NC(=O)/C=C/c2cccc(OC(F)(F)F)c2)cc(OC)c1OC | 13.2 µM | 4.4 µM | Ratio IC50 (HL-60 [3]): 0.99; IC50 (HL-60 [4]): 13.2 µM; IC50 (HL-60 [5]): 13.1 µM
COc1cc(NC(C)=O)cc(OC)c1OC | > 50 µM | > 50 µM | –
C=CCOc1cccc(/C=C/C(=O)Nc2cc(OC)c(OC)c(OC)c2)c1 | 13.3 µM | 5.4 µM | –
COc1cccc(/C=C/C(=O)Nc2cc(OC)cc(OC)c2)c1 | > 50 µM | – | –
COc1cccc(/C=C/C(=O)Nc2cccc(OC)c2)c1 | > 50 µM | > 50 µM | –
COc1cc(/C=C/C(=O)Nc2cc(OC)c(OC)c(OC)c2)cc(OC)c1OC | 15.3 µM | > 50 µM | –
C#CCOc1cccc(/C=C/C(=O)Nc2cc(OC)c(OC)c(OC)c2)c1 | 6 µM | 2 µM | –
COc1cc(NC(=O)/C=C/c2cc(OC)c(OC)c(OC)c2)cc(OC)c1 | 9.7 µM | 38.9 µM | –
COc1ccccc1/C=C/C(=O)Nc1ccccc1OC | > 50 µM | 36.1 µM | –
COc1cccc(/C=C/C(=O)Nc2ccccc2OC)c1 | > 50 µM | – | –
COc1cc(NC(=O)/C=C/c2cccc(O)c2)cc(OC)c1OC | 56.7 µM | 18.7 µM | –
COc1cccc(NC(=O)/C=C/c2cc(OC)c(OC)c(OC)c2)c1 | > 50 µM | – | –

SMILES | IC50 (U-937 [1]) | IC50 (HeLa [2]) | other results
COc1cc(NC(=O)/C=C/c2cccc(OCc3ccccc3)c2)cc(OC)c1OC | 1.8 µM | 2.1 µM | Ratio IC50 (HL-60 [3]): 0.98; Activity (HeLa [6]): Active; IC50 (HL-60 [4]): 5.6 µM; IC50 (HL-60 [5]): 5.5 µM
COc1ccccc1NC(=O)/C=C/c1cccc(OC(F)(F)F)c1 | 40.4 µM | 9.8 µM | –
COc1cc(NC(=O)/C=C/c2ccccc2)cc(OC)c1OC | 45 µM | > 50 µM | –
COc1cccc(CCC(=O)Nc2ccccc2OC)c1 | > 50 µM | > 50 µM | –
COc1ccc(NC(=O)/C=C/c2cccc(OC)c2)cc1 | 18.1 µM | – | –
COc1cc(NC(=O)/C=C/c2ccc(O)cc2)cc(OC)c1 | > 50 µM | > 50 µM | –
COc1cccc(/C=C/C(=O)NCc2cc(OC)c(OC)c(OC)c2)c1 | > 50 µM | > 50 µM | –
COc1ccccc1NC(=O)/C=C/c1cc(OC)c(OC)c(OC)c1 | > 50 µM | > 50 µM | –
COc1cc(/C=C/C(=O)Nc2ccccc2)cc(OC)c1OC | > 50 µM | > 50 µM | –
COc1cccc(/C=C/C(=O)Nc2cc(OC)c(OC)c(OC)c2)c1 | 3 µM | 11.3 µM | Activity (HeLa [7]): 49%; Ratio IC50 (HL-60 [3]): 3.74; Activity (HeLa [8]): 18.2%; Activity (HeLa [9]): Active; Activity (HeLa [6]): Active; IC50 (HL-60 [4]): 3.1 µM; inhibition [10]: Active; Activity (U-937 [11]): Active; Activity (HeLa [12]): Active; Activity (HeLa [13]): Active; IC50 (HL-60 [5]): 11.6 µM
COc1cccc(/C=C/C(=O)Nc2ccc3c(c2)OCCO3)c1 | 15.9 µM | 20.1 µM | –
CC(=O)O[C@H]1C(=O)[C@@]2(C)[C@H]([C@H](OC(=O)c3ccccc3)[C@]3(O)C[C@H](OC(=O)[C@H](O)[C@@H](NC(=O)c4ccccc4)c4ccccc4)C(C)=C1C3(C)C)[C@]1(OC(C)=O)CO[C@@H]1C[C@@H]2O | – | – | inhibition (Bos taurus): inactive; inhibition [10]: Active
COc1cccc(CCC(=O)Nc2cc(OC)c(OC)c(OC)c2)c1 | – | > 50 µM | –
COc1ccc(NC(=O)/C=C/c2cc(OC)c(OC)c(OC)c2)cc1 | 22.4 µM | > 50 µM | –
COC(=O)/C=C/c1cccc(OC)c1 | > 50 µM | > 50 µM | –
COc1cc2c(c(OC)c1OC)-c1ccc(OC)c(=O)cc1[C@@H](NC(C)=O)CC2 [COLCHICINE] | – | – | Activity (HeLa [14]): 37%; Ratio IC50 (HL-60 [3]): >1000; IC50 (HL-60 [4]): 0.053 µM; Activity (HeLa [15]): 59%; IC50 (HL-60 [5]): > 100 µM
COc1ccccc1/C=C/C(=O)Nc1cc(OC)c(OC)c(OC)c1 | 5.1 µM | 6.1 µM | –
